ChEMBL document CHEMBL2021905, “Structure-activity relationship of novel menaquinone-4 analogues: modification of the side chain affects their biological activities” (J Med Chem, 2012)

Experiments:
[1] = target: T1, Nuclear receptor subfamily 1 group I member 2 (Homo sapiens, UniProt O75469); test: (§1) Induction of human SXR transcriptional activity expressed in human HepG2 cells coexpressing GAL4 at 5 X 10^-6 M after 48 hrs by luciferase reporter gene assay relative to vehicle-treated control; type: cell-based; conditions: hepg2, 48 h, 5 µM
T1 sequence (O75469 whole entry): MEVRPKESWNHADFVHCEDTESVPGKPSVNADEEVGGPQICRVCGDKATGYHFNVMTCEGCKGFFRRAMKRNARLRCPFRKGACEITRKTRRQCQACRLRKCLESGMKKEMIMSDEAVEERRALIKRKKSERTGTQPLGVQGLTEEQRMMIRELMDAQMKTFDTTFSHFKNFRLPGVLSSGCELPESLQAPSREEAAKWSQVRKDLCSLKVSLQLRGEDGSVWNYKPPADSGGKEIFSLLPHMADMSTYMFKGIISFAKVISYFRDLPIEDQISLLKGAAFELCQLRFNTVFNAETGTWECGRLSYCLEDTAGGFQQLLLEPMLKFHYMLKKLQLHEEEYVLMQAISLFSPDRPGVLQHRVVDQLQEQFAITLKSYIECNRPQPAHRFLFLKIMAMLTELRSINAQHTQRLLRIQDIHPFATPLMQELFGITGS
Summary of the method: (§2)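 HepG2 cells (2 × 10^5 per well), maintained in Eagle's modified medium with 10% FCS and 1% each penicillin/streptomycin, transfected with pM-SXR (GAL4 fusion), pGVP2-GAL2 reporter and pRL-CMV. 24 h after transfection, treated in fresh medium with compound or ethanol vehicle for 48 h. Dual-luciferase read-out, firefly normalized to Renilla. Three independent experiments; mean ± SD.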

[2] = target: T2, SXR (nuclear receptor subfamily 1 group I member 2) (Homo sapiens, UniProt O75469); test: as §1; type: cell-based; conditions: HepG2 cells expressing human SXR and GAL4, read-out: FC; summary of the method: as §2
T2 sequence (O75469 whole entry): T1 sequence (O75469 whole entry)

MG-63 [3] = test: Prodrug conversion in human MG63 cells assessed as formation of deuterium 1a-methyl-7a-((2E,6E,10E)-3,7,11,15-tetramethylhexadeca-2,6,10,14-tetraenyl)naphtho[2,3-b]oxirene-2,7(1aH,7aH)-dione at 1 uM for 24 hrs by LC-APCI-MS/MS analysis; type: ADME, cell-based; conditions: mg-63, 24 h
Summary of the method: (§3)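 MG-63 human osteosarcoma cells incubated with compound at a final 1.0 μM, 37 °C, 24 h. Cellular vitamin K compounds extracted with hexane. Converted menaquinone-4 and its epoxide quantified by LC-APCI-MS/MS. Three independent experiments; mean ± SD.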

MG-63 [4] = test: Prodrug conversion in human MG63 cells assessed as formation of deuterium 2-methyl-3-((2E,6E,10E)-3,7,11,15-tetramethylhexadeca-2,6,10,14-tetraenyl)naphthalene-1,4-dione at 1 uM for 24 hrs by LC-APCI-MS/MS analysis; type: ADME, cell-based; conditions: mg-63, 24 h; summary of the method: as §3
MG-63 [5] = test: Prodrug conversion in human MG63 cells assessed as formation of MK-4 at 1 uM for 24 hrs by LC-APCI-MS/MS analysis; type: ADME, cell-based; conditions: mg-63, 24 h; summary of the method: as §3

| Structure (SMILES) | Activity [1] | fold induction at 48 h, 5 µM [2] | Drug metabolism (MG-63 [3]) | Drug metabolism (MG-63 [4]) | Drug metabolism (MG-63 [5]) |
| --- | --- | --- | --- | --- | --- |
| [2H]c1c([2H])c([2H])c2c(c1[2H])C(=O)C(C/C=C(\C)CC([2H])([2H])/C=C(/CC/C=C(\C)CCC=C(C)C)C([2H])([2H])[2H])=C(C([2H])([2H])[2H])C2=O | – | – | Active | Active | Active |
| [2H]c1c([2H])c([2H])c2c(c1[2H])C(=O)C(C/C=C(\C)CC/C=C(\C)CC/C=C/CCC=C(C)C)=C(C([2H])([2H])[2H])C2=O | Active | – | Active | Active | Active |
| [2H]c1c([2H])c([2H])c2c(c1[2H])C(=O)C(C/C=C(\C)CC/C=C(\C)CC/C=C(\C)CC/C=C/C)=C(C([2H])([2H])[2H])C2=O | Active | – | Active | Active | Active |
| [2H]c1c([2H])c([2H])c2c(c1[2H])C(=O)C(C/C=C(\C)CC/C=C/CC/C=C(\C)CCC=C(C)C)=C(C([2H])([2H])[2H])C2=O | Active | – | Active | Active | Active |
| [2H]c1c([2H])c([2H])c2c(c1[2H])C(=O)C(C/C=C/CC/C=C(\C)CC/C=C(\C)CCC=C(C)C)=C(C([2H])([2H])[2H])C2=O | Active | – | Active | Active | Active |

The remaining lines, values ahead:

| Activity [1] | fold induction at 48 h, 5 µM [2] | Drug metabolism (MG-63 [3]) | Drug metabolism (MG-63 [4]) | Drug metabolism (MG-63 [5]) | Structure (SMILES) |
| --- | --- | --- | --- | --- | --- |
| Not Active | – | – | – | – | [2H]c1c([2H])c([2H])c2c(c1[2H])C(=O)C(CCC(C)CCCC(C)CCCC(C)CCCC(C)C)=C(C([2H])([2H])[2H])C2=O (centres undefined) |
| Active | – | – | – | – | [2H]c1c([2H])c([2H])c2c(c1[2H])C(=O)C(C/C=C(\C)CCCC(C)CC/C=C(\C)CCC=C(C)C)=C(C([2H])([2H])[2H])C2=O (centres undefined) |
| – | 7 | – | – | – | [2H]c1c([2H])c([2H])c2c(c1[2H])C(=O)C(C/C=C(\C)CC/C=C(\C)CC/C=C(\C)CCC=C(C)C)=C(C([2H])([2H])[2H])C2=O |
| Not Active | – | – | – | – | [2H]c1c([2H])c([2H])c2c(c1[2H])C(=O)C(C/C=C(\C)CCCC(C)CCCC(C)CCCC(C)C)=C(C([2H])([2H])[2H])C2=O (centres undefined) |
| Not Active | – | – | – | – | [2H]c1c([2H])c([2H])c2c(c1[2H])C(=O)C(C/C=C(\C)CCCC(C)CCCC(C)CCC=C(C)C)=C(C([2H])([2H])[2H])C2=O (centres undefined) |
